The values below come from paper PMC3423201 (Molecular cancer therapeutics, 2011).

The target of one series is T1, AMACR (Homo sapiens, UniProt Q9UHK6).
T1 sequence (Q9UHK6 1-382): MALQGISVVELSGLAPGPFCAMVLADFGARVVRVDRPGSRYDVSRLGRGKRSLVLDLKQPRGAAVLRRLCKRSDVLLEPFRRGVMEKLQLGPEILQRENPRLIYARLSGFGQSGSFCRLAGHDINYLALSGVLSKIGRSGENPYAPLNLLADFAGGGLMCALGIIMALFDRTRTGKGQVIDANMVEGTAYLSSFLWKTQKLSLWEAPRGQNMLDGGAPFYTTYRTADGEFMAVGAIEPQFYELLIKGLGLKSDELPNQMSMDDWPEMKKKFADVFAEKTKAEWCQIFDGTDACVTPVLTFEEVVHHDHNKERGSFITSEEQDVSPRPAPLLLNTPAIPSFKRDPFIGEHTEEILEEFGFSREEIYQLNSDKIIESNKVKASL
As to the kind of experiment: Pre-incubation of AMACR with cysteine specific reagents, with or without ebselen. It is filed as biochemical. The settings on record: 20 mM dithithreitol, 5 mM tributylphosphine, 15 mM iodoacetamide.

Series [1] has as its target T2, AMACR-MBP (Homo sapiens, UniProt Q9UHK6).
T2 sequence (Q9UHK6 1-382): T1 sequence (Q9UHK6 1-382)
As to the kind of experiment: High-throughput screen for AMACR inhibitors. It is filed as biochemical. The settings on record: for inhibition at 100 µM: read-out: inhibition (decrease of fractional activity) in HTS. Summed up:
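Recombinant AMACR-MBP was expressed in E. coli TB1, purified on a maltose column and dialysed into 100 mM Na/K/Pi pH 7.25. Enzyme (0.3 μM) was incubated with 100 μM test compound (1% DMSO) and 150 μM [2,3-3H]Pri-CoA (60 Ci/mol) in buffer with 0.125 mg/mL BSA for 30 min at 37°C. Reactions were acid-quenched, neutralised and passed through C18 SPE, and released 3H2O was scintillation-counted. Fractional activity was calculated against each row's no-inhibitor control after no-enzyme background subtraction; <0.8 was flagged as a hit.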

Series [2] addresses T2, AMACR-MBP. As to the kind of experiment: Kitz-Wilson analysis of time-dependent inactivation. Format: biochemical. The settings on record: for KI (inactivation): 37°C, Kitz-Wilson transformation. Summed up:
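Inactivation mixtures at 37°C contained test compound at a series of concentrations and 5 μM AMACR-MBP, started with enzyme. At timed points from zero, 2 μL was diluted 50-fold into buffer with 150 μM [2,3-3H]Pri-CoA (100 nM final enzyme) and reacted for 30 min, then SPE/scintillation. Activity remaining was expressed versus time-matched no-inhibitor controls. T1/2 was regressed against 1/[I], giving kinact = ln2/y-intercept and KI(inact) = −1/x-intercept.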

In the next series the test system is WPMY1. As to the kind of experiment: In-vitro LD50, alamarBlue viability, WPMY1. The note with it: WPMY1, 48 hours. It is filed as cell-based, human. Summed up: (§1)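 Cells were plated at 10,000 per well in triplicate and allowed to attach overnight. Medium was replaced with test compound (0–500 μM or 0–400 μM depending on compound) for 48 h. Cells were then incubated with alamarBlue for 4 h and fluorescence read at 544 ex/590 em. After media-only background subtraction, viability was expressed as a percent of the vehicle control. LD50 came from a 4-parameter variable-slope fit with the bottom constrained to zero.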

Another series deals with PC3. As to the kind of experiment: In-vitro LD50, alamarBlue viability, PC3. It is filed as cell-based, human. The note with it: PC3, 48 hours. Summed up: as §1
Another series has as its system LAPC4. As to the kind of experiment: In-vitro LD50, alamarBlue viability, LAPC4. Format: cell-based, human. The settings on record: LAPC4, 48 hours. Summed up:
as §1

The subject of another series is LNCaP. As to the kind of experiment: In-vitro LD50, alamarBlue viability, LNCaP. It is filed as cell-based, human. The note with it: 48 hours. In short, it runs like this:
as §1

The nature of a further series: Mode of cell death. Format: cell-based. The note with it: Supplementary Figure S7.
In series [3] the target is T2, AMACR-MBP. Kind of series: Kinetic parameters. It is filed as biochemical. The note with it: 0.3 μM AMACR-MBP, 37°C, ± SEM. In short, it runs like this: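 Reactions of 185 μL held 0.3 μM AMACR-MBP in Na/K/Pi pH 7.25 with BSA at 37°C. [2,3-3H]Pri-CoA was used at 1–400 μM (twelve levels), all at 60 Ci/mol, and reactions were started with enzyme. Aliquots of 20 μL were taken at 0–900 s and quenched in 2 M HCl, with no-enzyme backgrounds at each time point. Aliquots were processed by SPE/scintillation, DPM were converted to rates, and rates were fitted directly to Michaelis-Menten.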

Series [4] deals with T2, AMACR-MBP. Kind of series: AMACR inhibitor IC50 determination. It is filed as biochemical. In short, it runs like this:
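Run as the plate screen (0.3 μM AMACR-MBP, 100 μM [2,3-3H]Pri-CoA, SPE and scintillation read-out), adding enzyme last. Test compound was dosed at 1–1000 μM, extended to 1–750 nM for selected compounds, from 100% DMSO stocks, giving 2–6% DMSO, in triplicate. Fractional activity was fitted by 3-parameter log(inhibitor)-response regression.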

Series [5] relates to prostate cancer cell lines (LAPC4/LNCaP/PC3) compared to WPMY1. It is filed as cell-based, human. The note with it: highest vs lowest AMACR expressor. In short, it runs like this: as §1
The target of series [6] is T2, AMACR-MBP. Kind of series: Effect of pre-incubation time on ebselen inhibition. It is filed as biochemical.
The conditions of series [7]: neuroprotective doses, 300 mg/day, oral; ref [44], [46]; cited from earlier work.

Structures are written as SMILES. Read-outs that look alike come from different tables or passages of the source. Bounds are passed on as bounds.

As for `O[C@@H](CS)[C@@H](O)CS` (racemic) [DTT, dithithreitol], the “effect of pre-incubation with cysteine specific reagent on AMACR-MBP activity” value (from here on “effect of pre-incubation”) at AMACR is “does not abrogate AMACR-MBP activity”.
On to `Nc1c(/N=N/c2ccc(-c3ccc(/N=N/c4cc(S(=O)(=O)O)c5ccccc5c4N)cc3)cc2)cc(S(=O)(=O)O)c2ccccc12` [Congo Red, congo red], for which, at AMACR-MBP [1], the inhibition at 100 µM is no less than 20%.
Take `Cc1cc(O)c(-c2cc(O)c(C)cc2O)cc1O` [DMPMB, 2-(2,5-dihydroxy-4-methylphenyl)-5-methyl benzene-1,4-diol]: the mode of inhibition result at AMACR-MBP [2] was “irreversible inactivators”. This compound came in with a KI (inactivation) on AMACR-MBP [2] of 24.3 µM. The LD50 came out at 117.6 ± 1.011 µM in the series with WPMY1, 101.1 ± 1.034 µM in the series on PC3, 58.78 ± 1.058 µM in the series with LAPC4 and 116.9 ± 1.033 µM in the series with LNCaP. Besides, the “type of cell death induced” value in the series “Mode of cell death” was “necrotic cell death”.
As for `NC(=O)CI` [IAA, iodoacetamide], the “effect of pre-incubation” value at AMACR is listed as “does not abrogate AMACR-MBP activity”.
As for `CSc1nc(=S)c2[nH]c(=S)[nH]c2[nH]1` [MSDTP, 2-methylsulfanyl-7,9-dihydro-3H-purine-6,8-dithione], on AMACR-MBP [2], the mode of inhibition result is “covalent inactivators”.
Consider `CCCCP(CCCC)CCCC` [TBP, tributylphosphine], for which the “effect of pre-incubation” value at AMACR was “does not abrogate AMACR-MBP activity”.
With `CC(C)CCCC(C)CCCC(C)CCCC(C)C(=O)SCCNC(=O)CCNC(=O)[C@H](O)C(C)(C)COP(=O)(O)OP(=O)(O)OC[C@H]1O[C@@H](n2cnc3c(N)ncnc32)[C@H](O)[C@@H]1OP(=O)(O)O` (some centres unmarked) [[2,3-^3H] Pri-CoA, [2,3-^3H] pristanoyl coenzyme A], the Km on AMACR-MBP [3] is 85.6 ± 17.1 µM.
Regarding `[3H]C(CCC(C)CCCC(C)CCCC(C)C)C([3H])(C)C(=O)SCCNC(=O)CCNC(=O)[C@H](O)C(C)(C)COP(=O)(O)OP(=O)(O)OC[C@H]1O[C@@H](n2cnc3c(N)ncnc32)[C@H](O)[C@@H]1OP(=O)(O)O` (some centres unmarked) [[2,3-^3H] Pri-CoA, [2,3-^3H] pristanoyl coenzyme A], the Vmax on AMACR-MBP [3] amounted to 294.9 ± 21.10 pmol/min.
Compound `O=C1c2ccccc2[Se](=O)N1c1ccccc1` (centres unmarked) [ebselen oxide] came in with a concentration for half-maximal inhibition (IC50) on AMACR-MBP [4] (100 μM [2,3-3H]Pri-CoA, 0.3 μM AMACR-MBP, enzyme initiated) of 0.8 µM.
As for `O=c1c2ccccc2[se]n1-c1ccccc1` [ebselen], on AMACR-MBP [1], the inhibition at 100 µM was no less than 20%. This compound registered an IC50 against AMACR-MBP [4] of 2.79 µM. Further, the mode of inhibition result at AMACR-MBP [2] is reported as “irreversible inactivators”. For the same compound, on AMACR-MBP [2], the KI (inactivation) was 24 µM. Besides, the LD50 in the series with WPMY1 was found to be 467.1 ± 1.017 µM; with PC3, 332.3 ± 1.015 µM; with LAPC4, 98.43 ± 1.038 µM; with LNCaP it was 71.96 ± 1.106 µM. Also, the “difference in LD50 between LNCaP and WPMY1” value in series [5] worked out at 5 fold. For the same compound, the “type of cell death induced” value in the series “Mode of cell death” is given as “necrotic cell death”. The “fractional activity of AMACR-MBP” value on AMACR-MBP [6] (no pre-incubation (enzyme initiated)) was ~ 50%; on AMACR-MBP [6] (pre-incubation time of ≥ 5 minutes (substrate initiated)) it was “just above background”. Besides, in [7], the “tolerability in clinical trials” value was “well tolerated”.
Take `O=C1c2c(O)ccc(O)c2C(=O)c2c(NCCNCCO)ccc(NCCNCCO)c21` [mitoxantrone]: the “inhibition of AMACR-MBP detected in library screen” value against AMACR-MBP [1] (100 μM, both JHDL and NCI/DTP libraries) is reported as “inhibition of AMACR-MBP”.
